GPR7 antag: human neuropeptides B/W receptor 1 antagonism | P48145 | GPR7-expressing cells, fluorescence antagonist assay | inhibition, % at 4.4 µM | hit rate 1.1% among 290,000 | AID 1861; in the data active = inhibition above about 16%, passing the limit was not always enough;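 note: cells stimulated with the agonist NPW; 0% = agonist with vehicle and 100% = vehicle without agonist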
Target sequence (P48145 whole entry, looked up): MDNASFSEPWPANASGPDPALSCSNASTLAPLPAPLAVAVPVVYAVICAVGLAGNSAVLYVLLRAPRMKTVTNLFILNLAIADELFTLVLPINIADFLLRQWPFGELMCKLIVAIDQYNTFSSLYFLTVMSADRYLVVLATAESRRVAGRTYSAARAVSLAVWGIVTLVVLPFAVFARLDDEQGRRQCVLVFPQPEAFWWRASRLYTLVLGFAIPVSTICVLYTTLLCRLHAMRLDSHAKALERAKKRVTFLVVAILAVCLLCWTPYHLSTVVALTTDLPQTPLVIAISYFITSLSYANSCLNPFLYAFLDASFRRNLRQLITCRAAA
EBNA-1 inhibitor: blocks EBNA-1 binding to DNA. hit rate 0.34% among 300,000. inhibition, % at 14.8 µM. EBNA-1 DNA binding, fluorescence polarization; in the data active = inhibition above about 28%
HCV NS3 hel inh: inhibitors of Hepatitis C virus NS3 helicase; AID 1800; hit rate 0.56% among 290,000; NS3 helicase DNA unwinding, Cy5 molecular beacon fluorescence; inhibition, % at 10.9 µM;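 active = inhibition above the mean of all tested compounds plus 3 SD, set per campaign, cut at about 35% in these data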;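 note: 0% = DMSO wells and 100% = thioflavine S control wells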
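Control set: DMSO versus 110 µM thioflavine S; Material: NS3 helicase fragment of HCV; Measured by: Cy5 fluorescence at 0 and 60 min, beacon hairpin quenching; Read-out basis: percent inhibition from t60/t0 fluorescence ratio; Times: reaction time 60 min, 25 °C; Repeats: single replicate; Compound dosing: single dose, 10.9 µM nominal final, DMSO 0.8% final.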
ZTA counter: counter-screen for EBNA-1 inhibitors: inhibitors of Epstein-Barr virus ZTA; inhibition, % at 11 µM; ZTA-DNA binding, fluorescence polarization; AID 2234; hit rate 0.15% among 320,000; in the data active = inhibition above about 33%
EBV gp42 block: inhibitors of Epstein-Barr virus glycoprotein 42; inhibition, % (tested at 21.74 µM); Q1HVG2; Fluorescence polarization binding assay, mP read-out; hit rate 0.42% among 220,000; in the data active = inhibition above about 50%
Target sequence (Q1HVG2 whole entry, looked up): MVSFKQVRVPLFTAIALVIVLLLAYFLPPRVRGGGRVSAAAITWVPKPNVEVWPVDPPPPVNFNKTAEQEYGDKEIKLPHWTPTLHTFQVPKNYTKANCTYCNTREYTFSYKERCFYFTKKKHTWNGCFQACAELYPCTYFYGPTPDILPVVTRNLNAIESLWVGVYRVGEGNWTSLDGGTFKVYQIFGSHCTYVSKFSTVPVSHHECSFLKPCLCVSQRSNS
HCV core dimer: HCV core protein dimerization inhibition | hit rate 0.33% among 300,000 | inhibition, % at 5 µM | AID 1899 | TR-FRET GST/Flag-core106 dimerization, 1536-well;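 active = inhibition above the mean of all tested compounds plus 3 SD, set per screening campaign, cut at about 45% in these data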
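test system = GST/Flag-tagged HCV core106 proteins | probe or stimulus = Eu donor and XL665 acceptor anti-tag antibodies | times = compound-protein-antibody incubation 4 h at 22.5 °C | signal = TR-FRET, excitation 340 nm, emission 617 and 671 nm | measure = percent inhibition of core106 dimerization signal | controls = wells lacking GST-core106 and wells with excess unlabelled core106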
GPR7 antag conf: human GPR7 antagonism, confirmation assay; GPR7-expressing cells, calcium fluorescence antagonist mode; shares compounds with GPR7 antag; inhibition, % at 4.4 µM; AID 1952; hit rate 52% among 2,400; in the data active = inhibition above about 24%;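 note: stimulated with the GPR7 agonist NPW; 0% = agonist plus vehicle and 100% = vehicle alone without agonist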
MCHR1 antag: antagonizes human MCHR1, a GPR7 antagonist counter-screen; inhibition, % at 4.4 µM; MCHR1-expressing cells, fluorescence antagonist assay; shares compounds with GPR7 antag; hit rate 62% among 2,400; in the data active = inhibition above about 22%;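 note: 0% = vehicle with agonist and 100% = vehicle without agonist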
* = called active by the depositor; nt = not tested or not shown. The list is not random: actives were taken first. Their share in the collection is about 2.3%.

SMILES | GPR7 antag | EBNA-1 inhibitor | HCV NS3 hel inh | ZTA counter | EBV gp42 block | HCV core dimer | GPR7 antag conf | MCHR1 antag
CCOc1cc(CNCCO)cc(Br)c1OCc1ccc(Cl)cc1Cl | 42.2* | 11.4 | -89.3 | 15.8 | -3.4 | -13.8 | 68.1* | 76.8*
CCc1ccc(/C=C2/C(=O)N(C)C(=S)N2CC(=O)OC)s1 | 26.9* | 10.8 | -4.7 | 11.5 | -8.3 | -1.0 | 1.7 | 12.7
CSc1cccc(NC(=O)Nc2nc3c(C)cccc3s2)c1 | 23.2 | 9.2 | 2.1 | 9.3 | -8.0 | -3.0 | 33.1* | 76.0*
COC(=O)c1ccc(NC(=O)Nc2ccc(F)cc2F)cc1 | 12.3 | 2.5 | 8.6 | -14.2 | -3.3 | -6.1 | nt | nt
O=C(Nc1cccc(C(F)(F)F)c1)C(SCCO)c1ccccc1 (centres undefined) | -3.6 | -2.4 | -4.5 | -4.0 | -15.4 | -4.0 | nt | nt
COc1cc(OC)cc(C(=O)N[C@H](C(=O)OCC(=O)Nc2ccc(OC)c(OC)c2)C(C)C)c1 | 3.7 | 4.1 | -6.7 | 20.6 | -3.6 | -1.9 | nt | nt
CCN1CCN(C(=O)c2ccc3c(c2)N(Cc2ccc(C)cc2)CCS3)CC1 | nt | 5.8 | -47.3 | 1.7 | nt | 0.3 | nt | 12.5
COc1ccc(CN2CCCC(CO)(Cc3ccc(F)cc3F)C2)cc1 (centres undefined) | -11.2 | -1.4 | -8.8 | -2.6 | nt | -1.6 | nt | nt
COc1ccc(CNS(=O)(=O)c2ccc(S(=O)(=O)NC3CC3)cc2)cc1 | 27.4* | -19.3 | -6.5 | -2.2 | nt | -6.3 | 4.5 | 2.1
CCN1C(=O)[C@H]2[C@@H](c3ccc(SC4CCCCC4)cc3)N[C@@](CC(C)C)(C(=O)OC)[C@H]2C1=O | nt | 7.6 | nt | -9.4 | nt | 8.0 | nt | nt
Cc1cc(N2CCC(C)CC2)nc(NCc2ccccc2)n1 | 30.4* | 7.5 | -74.7 | 20.9 | -0.1 | -5.5 | 58.3* | 82.9*
COc1cccc(/C(O)=C/c2nc3ccc(C(=O)NCCc4cccc(C)c4)cc3[nH]c2=O)c1 | 0.6 | 4.8 | -5.2 | 6.3 | 36.5 | -0.3 | nt | nt
COc1ccc(OC)c(CCNC(=O)C(C)n2nc(C)c3c(C)n(-c4ccc(C)cc4)nc3c2=O)c1 (centres undefined) | 2.1 | 8.0 | -3.0 | 2.0 | nt | -4.0 | nt | nt
Cc1ccccc1NC(=O)Nc1ccc(C(F)(F)F)cc1 | 54.5* | 6.1 | -5.1 | 6.0 | 2.1 | -0.1 | 69.0* | 52.4*
COC(=O)c1sc(N)c(C(=O)OC)c1COC(=O)c1c(C)noc1C | 23.0* | 6.8 | -3.4 | -16.9 | -10.6 | 0.8 | 8.6 | 14.9
N=c1c(C(=O)NC2CCCCC2)cc2c(=O)n3ccccc3nc2n1Cc1ccccc1 | 19.0 | -11.0 | -2.0 | 1.3 | nt | 0.5 | nt | nt
CN(C(=O)/C=C/c1ccc([N+](=O)[O-])s1)c1ccccc1 | 24.7* | 7.1 | 19.8 | 7.2 | -16.1 | -2.0 | 20.5 | 9.8
O=C(N/N=C/c1ccccc1C(=O)O)c1cccc(S(=O)(=O)N2CCCCC2)c1 | nt | nt | nt | -4.2 | nt | nt | nt | nt
COc1ccc(CCNC(=O)c2cc(C3CC3)on2)cc1OC | -3.4 | -5.5 | -7.0 | -7.3 | 5.4 | -0.7 | nt | nt
Cc1cc(C)n(CC(O)COc2ccccc2Br)n1 (centres undefined) | -7.4 | -12.2 | -3.8 | -14.5 | nt | -8.8 | nt | nt
COc1ccc(CCN(C)C(=S)Nc2ccc(SC(F)F)cc2)cc1OC | 39.4* | -7.1 | 1.0 | 3.7 | nt | -6.2 | 12.4 | 10.6
CCOc1ccc(NS(=O)(=O)c2ccc(NC(=S)NC(=O)CC(C)C)cc2)cc1 | 4.6 | -14.4 | 6.0 | 9.1 | 18.6 | 8.8 | nt | nt
COc1ccccc1OCC(O)Cn1c(=N)n(Cc2ccccc2)c2ccccc21 (centres undefined) | 25.3* | -3.4 | -47.7 | -1.8 | 6.0 | -7.2 | 28.5* | 35.2*
c1ccc(-c2c[n+]3c(n2-c2ccccc2)CCC3)cc1 | 0.4 | -1.2 | -2.3 | -29.1 | -1.1 | 0.3 | nt | nt
COc1ccc(C(C(=O)NC2CCCC2)N(C(=O)c2ccco2)c2ccccc2OC)cc1 (centres undefined) | -3.4 | 3.1 | -16.9 | -7.4 | nt | 18.6 | nt | nt
O=C(COc1ccc2ccccc2c1)Nc1ccc(Cc2ccncc2)cc1 | -3.5 | -2.7 | -7.7 | -11.8 | -9.9 | -4.0 | nt | nt

Compound activity deposited in PubChem BioAssay by several laboratories.
